The text below walks through data of PMC10099142 (ACS Omega, 2023).

Where two headings read alike, the source gives them in different places.

Holding throughout (assay type): cell-based
The subject of test [1] is human lung adenocarcinoma (A549). The test is described as follows: MTT assay, antiproliferative activity, A549. The method, boiled down:
(§1)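 A549 cells are grown in DMEM and MDA-MB-231 cells in MEM, both with FBS and antibiotics, at 37 °C in humidified 5% CO2, then trypsinized. Cells are seeded at 5 × 10^3 per well and grown to confluency. They are exposed to a range of test compound concentrations for 24 h or 72 h, with 5-fluorouracil as reference. Medium is removed, MTT is added for 3 h, and formazan is dissolved in DMSO. A570 is read and percentage cell death is calculated.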
A general note: Tetrazolium assays rely on reduction of a dye to a coloured formazan, in cell work by metabolically active cells.

Test [2] deals with human breast adenocarcinoma (MDA-MB-231). Kind of test: MTT assay, antiproliferative activity, MDA-MB-231. The method, boiled down:
as §1

The subject of test [3] is 3T3-L1, a fibroblast cell line. Kind of test: Screening of toxicity in normal cell line. The conditions noted are these: Mus musculus, 3T3-L1, 72 h, read-out: IC50 3T3-L1 72 h. The method, boiled down: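 3T3-L1 fibroblasts are kept in DMEM with 5% FBS and antibiotics at 37 °C in humidified 5% CO2. They are seeded at 5 × 10^3 per well and grown to confluency, then treated with a range of test compound concentrations. MTT is added for 3 h after removing the medium, and formazan is dissolved in DMSO. A570 is read and percentage cell death is calculated.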

In general, IC50 refers to the concentration that inhibits the measured activity by half. Regarding `O=c1[nH]cc(F)c(=O)[nH]1` [5-fluorouracil], the IC50 in test [1] (A549, 24 h, read-out: IC50 A549 24 h) was 747 ± 0.13 µM; in test [1] (A549, 72 h, read-out: IC50 A549 72 h) it was 17 ± 0.41 µM; in test [2] (MDA-MB-231, 24 h, read-out: IC50 MDA-MB-231 24 h), 885 ± 0.76 µM; in test [2] (MDA-MB-231, 72 h, read-out: IC50 MDA-MB-231 72 h), 29.01 ± 0.01 µM; in test [3], 41.4 ± 1.05 µM.
